Data on five compounds can be found in PubChem BioAssay AID602246 (The Scripps Research Institute Molecular Screening Center, 2012).

Values without a mark were called inactive. The source made the active and inactive calls.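 The calls were made as follows: active = t-test against the solvent control gives p below 0.05 and normalized ATPase activity falls by at least 10%; inactive = the rest.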

The nature of the test: calcium desensitizers of cardiac myofibril ATPase, late-stage follow-up, mechanism study for cardiac RTF inhibitor project, biochemical, absorbance, porcine cardiac myofibrils, powder samples (AID 602246). To be noted: ATPase Pi absorbance 660 nm, at 10 µM, active compounds read low. The gist of the method:
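material = porcine cardiac myofibrils | benchmarks = DMSO wells | measure = ATPase activity ratio, compound-well mean over DMSO-well mean | reagent = 3.02 mM ATP, EC50 calcium | timing = 5 min compound preincubation, then 7 min ATPase reaction, 25 °C | measured by = phosphate absorbance at 660 nm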
As for `NCCCCCCNS(=O)(=O)c1cccc2c(Cl)cccc12`, the normalized ATPase activity is 0.854 (active).
The figure for `O=C(O)c1ccc2c(c1)[C@@H]1C=CC[C@@H]1[C@H](c1ccccn1)N2` is 0.982; for `O=C(O)c1cccc(-n2cccc2/C=C2/NC(=O)N(c3ccc(Cl)cc3)C2=O)c1` it is 0.975; for `COc1cccc2c1NC(C(=O)O)C1CC=CC21` (stereo not given) it is 1.03.
With `O=C(O)c1ccc2nc(-c3ccco3)c(-c3ccco3)nc2c1` the figure was 1.03.
